Measured values taken from ChEMBL document CHEMBL1151761, “Radiohalogenated prostate-specific membrane antigen (PSMA)-based ureas as imaging agents for prostate cancer” (J Med Chem, 2008).

Experiments:
Type in all cases: ADME, organism-based
Heart = assay: Biodistribution in heart of PSMA expressing human PC3 PIP and PSMA deficient human PC3 flu cells xenografted SCID mouse at 2 uCi, iv after 2 hrs; details: in vivo
Liver [1] = assay: Biodistribution in liver of PSMA expressing human PC3 PIP and PSMA deficient human PC3 flu cells xenografted SCID mouse at 2 uCi, iv after 30 mins; details: in vivo, 0.5 h
[2] = Ratio of drug level in tumor to muscle of human PSMA expressing PC3 PIP and PSMA deficient human PC3 flu cells xenografted SCID mouse at 2 uCi, iv after 30 mins; details: in vivo, 0.5 h
Summary of the method: (§1)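 Male SCID mice carried subcutaneous PSMA+ PC-3 PIP (left shoulder) and PC-3 flu (right shoulder) xenografts, 1-5 × 10^6 cells in HBSS, and were used at 3-5 mm tumor diameter. Tail-vein injection of 2 µCi radioligand; four mice per time point, killed by cervical dislocation. %ID/g from a standard dilution of the dose, decay-corrected, mean ± SD; PIP tumor:organ ratios.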

Urinary bladder [3] = assay: Biodistribution in bladder of PSMA expressing human PC3 PIP and PSMA deficient human PC3 flu cells xenografted SCID mouse at 2 uCi, iv after 30 mins; details: in vivo, 0.5 h
[4] = Ratio of drug level in tumor to heart of human PSMA expressing PC3 PIP and PSMA deficient human PC3 flu cells xenografted SCID mouse at 2 uCi, iv after 2 hrs; details: in vivo; summary of the method: as §1
Kidney [5] = assay: Biodistribution in kidney of PSMA expressing human PC3 PIP and PSMA deficient human PC3 flu cells xenografted SCID mouse at 2 uCi, iv after 2 hrs; details: in vivo
[6] = Biodistribution in large intestine of PSMA expressing human PC3 PIP and PSMA deficient human PC3 flu cells xenografted SCID mouse at 2 uCi, iv after 30 mins; details: in vivo, 0.5 h; summary of the method: as §1
[7] = Ratio of drug level in tumor to large intestine of human PSMA expressing PC3 PIP and PSMA deficient human PC3 flu cells xenografted SCID mouse at 2 uCi, iv after 60 mins; details: in vivo, 1 h; summary of the method: as §1
[8] = Ratio of drug level in tumor to liver of human PSMA expressing PC3 PIP and PSMA deficient human PC3 flu cells xenografted SCID mouse at 2 uCi, iv after 2 hrs; details: in vivo; summary of the method: as §1
[9] = Ratio of drug level in tumor to liver of human PSMA expressing PC3 PIP and PSMA deficient human PC3 flu cells xenografted SCID mouse at 2 uCi, iv after 30 mins; details: in vivo, 0.5 h; summary of the method: as §1
[10] = Biodistribution in PC3 PIP tumor of PSMA expressing human PC3 PIP and PSMA deficient human PC3 flu cells xenografted SCID mouse at 2 uCi, iv after 2 hrs; details: in vivo
Muscle tissue = assay: Biodistribution in muscle of PSMA expressing human PC3 PIP and PSMA deficient human PC3 flu cells xenografted SCID mouse at 2 uCi, iv after 60 mins; details: in vivo, 1 h
[11] = Ratio of drug level in PC3 PIP tumor to PC3 flu tumor of human PSMA expressing PC3 PIP and PSMA deficient human PC3 flu cells xenografted SCID mouse at 2 uCi, iv after 5 hrs; details: in vivo; summary of the method: as §1
[12] = Ratio of drug level in PC3 PIP tumor to PC3 flu tumor of human PSMA expressing PC3 PIP and PSMA deficient human PC3 flu cells xenografted SCID mouse at 2 uCi, iv after 30 mins; details: in vivo, 0.5 h; summary of the method: as §1
[13] = Ratio of drug level in tumor to stomach of human PSMA expressing PC3 PIP and PSMA deficient human PC3 flu cells xenografted SCID mouse at 2 uCi, iv after 30 mins; details: in vivo, 0.5 h
Summary of the method: (§2)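 Male SCID mice carried subcutaneous xenografts: PSMA+ PC-3 PIP behind the left shoulder and PSMA− PC-3 flu behind the right, 1–5 × 10^6 cells in HBSS. Mice were used at 3–5 mm tumor diameter. 2 μCi was given by tail vein, and 4 mice per time point were killed by cervical dislocation. %ID/g came from a standard dilution of the dose, decay-corrected. Ratio is PIP tumor %ID/g to organ %ID/g.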

Pancreas = assay: Biodistribution in pancreas of PSMA expressing human PC3 PIP and PSMA deficient human PC3 flu cells xenografted SCID mouse at 2 uCi, iv after 30 mins; details: in vivo, 0.5 h
Stomach = assay: Biodistribution in stomach of PSMA expressing human PC3 PIP and PSMA deficient human PC3 flu cells xenografted SCID mouse at 2 uCi, iv after 60 mins; details: in vivo, 1 h
[14] = Ratio of drug level in tumor to blood of human PSMA expressing PC3 PIP and PSMA deficient human PC3 flu cells xenografted SCID mouse at 2 uCi, iv after 30 mins
Summary of the method: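 Male SCID mice carried subcutaneous xenografts of PSMA+ PC-3 PIP cells behind the left shoulder and PSMA− PC-3 flu cells behind the right (1–5 × 10^6 cells in HBSS), used at a tumour diameter of 3–5 mm. Each mouse received 2 μCi of radioiodinated tracer via the tail vein. Tissues were harvested at each time point for %ID/g against a standard dilution of the dose, decay-corrected. Ratios are PIP tumour:organ.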

[15] = Ratio of drug level in tumor to stomach of human PSMA expressing PC3 PIP and PSMA deficient human PC3 flu cells xenografted SCID mouse at 2 uCi, iv after 60 mins; details: in vivo, 1 h; summary of the method: as §2
[16] = Ratio of drug level in tumor to bladder of human PSMA expressing PC3 PIP and PSMA deficient human PC3 flu cells xenografted SCID mouse at 2 uCi, iv after 5 hrs; details: in vivo; summary of the method: as §1
Urinary bladder [17] = assay: Biodistribution in bladder of PSMA expressing human PC3 PIP and PSMA deficient human PC3 flu cells xenografted SCID mouse at 2 uCi, iv after 5 hrs; details: in vivo
Liver [18] = assay: Biodistribution in liver of PSMA expressing human PC3 PIP and PSMA deficient human PC3 flu cells xenografted SCID mouse at 2 uCi, iv after 2 hrs; details: in vivo
[19] = Ratio of drug level in tumor to liver of human PSMA expressing PC3 PIP and PSMA deficient human PC3 flu cells xenografted SCID mouse at 2 uCi, iv after 5 hrs; details: in vivo; summary of the method: as §1
[20] = Ratio of drug level in tumor to small intestine of human PSMA expressing PC3 PIP and PSMA deficient human PC3 flu cells xenografted SCID mouse at 2 uCi, iv after 5 hrs; details: in vivo; summary of the method: as §2
[21] = Ratio of drug level in tumor to small intestine of human PSMA expressing PC3 PIP and PSMA deficient human PC3 flu cells xenografted SCID mouse at 2 uCi, iv after 30 mins; details: in vivo, 0.5 h; summary of the method: as §2
[22] = Biodistribution in PC3 PIP tumor of PSMA expressing human PC3 PIP and PSMA deficient human PC3 flu cells xenografted SCID mouse at 2 uCi, iv after 60 mins; details: in vivo, 1 h
Spleen = assay: Biodistribution in spleen of PSMA expressing human PC3 PIP and PSMA deficient human PC3 flu cells xenografted SCID mouse at 2 uCi, iv after 5 hrs; details: in vivo
Kidney [23] = assay: Biodistribution in kidney of PSMA expressing human PC3 PIP and PSMA deficient human PC3 flu cells xenografted SCID mouse at 2 uCi, iv after 30 mins; details: in vivo, 0.5 h
[24] = Ratio of drug level in tumor to spleen of human PSMA expressing PC3 PIP and PSMA deficient human PC3 flu cells xenografted SCID mouse at 2 uCi, iv after 60 mins; details: in vivo, 1 h; summary of the method: as §2

Work on `O=C(O)CC[C@H](NC(=O)N[C@@H](CCCCNC(=O)c1ccc([18F])cc1)C(=O)O)C(=O)O` yielded a Drug uptake (Heart) of 0.15 % ID/g, a Drug uptake (Liver [1]) of 8.7 % ID/g and a Ratio [2] of 4. It also gave a Drug uptake (Urinary bladder [3]) of 6.8 % ID/g, a Ratio [4] of 25 and a Drug uptake (Kidney [5]) of 29 % ID/g. It also gave a Drug uptake [6] of 1.2 % ID/g, a Ratio [7] of 13 and a Ratio [8] of 0.3. The Ratio [9] was 1, the Drug uptake [10] was 3.7 % ID/g and the Drug uptake (Muscle tissue) was 0.5 % ID/g. It also gave a Ratio [11] of 35, a Ratio [12] of 11 and a Ratio [13] of 11. It also gave a Drug uptake (Pancreas) of 0.8 % ID/g, a Drug uptake (Stomach) of 0.25 % ID/g and a Kp at 0.5 h [14] of 3. For the same molecule, the Ratio [15] was 26, the Ratio [16] was 0.7 and the Drug uptake (Urinary bladder [17]) was 5.2 % ID/g. The Drug uptake (Liver [18]) was 11.7 % ID/g, the Ratio [19] was 3.5 and the Ratio [20] was 35. The Ratio [21] was 5, the Drug uptake [22] was 6.4 % ID/g and the Drug uptake (Spleen) was 1 % ID/g. For the same molecule, the Drug uptake (Kidney [23]) was 72 % ID/g and the Ratio [24] was 1.
